Screening data as filed in PubChem.
An excerpt weighted towards active compounds, which were near 1.8% of everything screened.
Runt-SMMHC FRET = inhibitors of human RUNX1 Runt domain binding to CBFb-SMMHC | Cerulean-Runt/Venus-CBFb-SMMHC FRET ratio 530/480, 1 h | inhibition, % at 20 µM | actives 0.74% (n = 220,000) | Q01196+Q13951;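 active = mean inhibition across duplicate retests at 20 µM reaching about 50%, limit read from the data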;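 also: 0% = DMSO wells and 100% = wells with excess untagged CBFb-SMMHC; inhibitors lower the FRET ratio by blocking Runt binding to CBFb-SMMHC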
Target sequence (Q01196 whole entry, looked up, the tested form may be a part): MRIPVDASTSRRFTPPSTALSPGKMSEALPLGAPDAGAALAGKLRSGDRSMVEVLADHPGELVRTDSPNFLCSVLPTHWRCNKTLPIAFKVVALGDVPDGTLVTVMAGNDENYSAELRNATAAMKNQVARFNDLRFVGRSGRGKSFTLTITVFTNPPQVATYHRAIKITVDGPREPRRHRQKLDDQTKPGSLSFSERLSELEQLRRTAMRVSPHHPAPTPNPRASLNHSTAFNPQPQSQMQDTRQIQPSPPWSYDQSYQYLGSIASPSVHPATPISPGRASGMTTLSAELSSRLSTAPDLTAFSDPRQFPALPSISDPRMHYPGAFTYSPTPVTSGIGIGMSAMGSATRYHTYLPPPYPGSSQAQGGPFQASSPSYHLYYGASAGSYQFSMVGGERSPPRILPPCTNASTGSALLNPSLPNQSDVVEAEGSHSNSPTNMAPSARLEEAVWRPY
Target sequence (Q13951 whole entry, looked up, the tested form may be a part): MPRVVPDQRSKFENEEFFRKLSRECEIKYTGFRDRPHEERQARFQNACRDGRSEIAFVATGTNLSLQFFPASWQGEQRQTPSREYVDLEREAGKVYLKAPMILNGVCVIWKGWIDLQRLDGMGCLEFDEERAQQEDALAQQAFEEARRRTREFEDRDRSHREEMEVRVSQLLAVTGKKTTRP
Hck Nef HTS = blocks Nef-activated human Hck kinase | Recombinant Hck-YEEI plus Nef, Z-Lyte FRET kinase assay | inhibition, % at 20 µM | actives 0.68% (n = 220,000);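 active = Hck-Nef kinase inhibition above about 50%, limit read from the data; inactive = inhibition below that limit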;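 also: 0% = DMSO with Hck plus Nef and 100% = Hck alone without Nef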
Runt-CBFb FRET = inhibitors of human RUNX1 Runt domain binding to CBFb; Cerulean-Runt/Venus-CBFb FRET ratio 530/480, 1 h; inhibition, % at 20 µM; actives 0.46% (n = 220,000); AID 1496;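 active = inhibition over about 50% at 20 µM in the single-dose screen, limit read from the data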;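 also: 0% = DMSO wells and 100% = excess unlabeled CBFb competitor control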
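test system = Cerulean-Runt domain fusion protein, energy donor | probe or stimulus = Venus-CBFb binding partner, 100 nM | incubation = two 1 h room-temperature incubations shielded from light | detection = fluorescence energy transfer, 422 nm excitation, 530/480 nm emission | measure = loss of energy transfer signal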
RanGTP-Imp inh = inhibitors of RanGTP-importin-beta interaction, primary screen, biochemical, FRET, CFP-Ran, YFP-importin-beta, homogeneous | cell-free CFP-Ran/YFP-importin-beta FRET ratio | inhibition, % (no concentration beside the values) | actives 1.1% (n = 300,000);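 active = more than half of the replicate wells show a fall in the fluorescence ratio signal beyond about 16%, limit read from the data, passing the limit was not always enough; inconclusive = exactly half of the replicate wells pass the set limit; inactive = fewer than half of replicates pass the limit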;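 also: 0% = DMSO wells and 100% = Ran loaded with GDP instead of GTP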
Active calls of the source: *; ? = inconclusive; . = no result given.

SMILES	Runt-SMMHC FRET	Hck Nef HTS	Runt-CBFb FRET	RanGTP-Imp inh
COc1ccc(N2C(=O)C3CCCCC3C2=O)cc1NC(=O)c1ccccc1 (configuration not stated)	0	23	1	1
COc1ccc(-c2c(C#N)c(N)nc3c2CCC3)cc1	97*	10	45	-6
Cc1cc(/C=C2\Cc3ccccc3C2=O)c(C)n1-c1ccccc1	16	-1	17	23*
CCCn1c(SCC(=O)Nc2nnc(CC)s2)nnc1-c1ccncc1	-5	19	1	4
N#C/C(=C\c1ccncc1)c1nc2c(s1)CCCC2	87*	-14	22	?
CCCCCn1c(N)c(C#N)c2nc3ccccc3nc21	63*	33	85*	44*
COc1ccc(NC(=O)Cn2nnc(C(=O)NCCc3ccc(OC)c(OC)c3)c2N)c(OC)c1	-3	16	-1	7
CC(=O)c1cc(NC(=O)c2ccc([N+](=O)[O-])cc2)c(=O)oc1C	16	8	21	-1
CCOc1ccc(C2CC(c3cccc(Cl)c3)n3nc(N)nc3N2)cc1 (configuration not stated)	4	0	-2	26*
c1ccc2nc3ccccc3nc2c1	-1	-6	-1	4
Cc1nc(C)c(-c2csc(Nc3cccc(O)c3)n2)s1	-3	51*	0	-5
O=c1[nH]c2ccccc2nc1/C=C/c1ccc(Cl)cc1	37	21	-32	23*
COc1cccc(Nc2nc(C)cc(C)c2C(N)=O)c1	.	.	.	5
CC(C)NC(=S)n1cc(C(=O)c2cc(Cl)cc(Cl)c2O)cn1	.	.	.	21*
CN1CCc2c(sc(NC(=O)c3cc(Cl)sc3Cl)c2C(N)=O)C1	.	.	.	147*
COc1ccc(C(=O)O)cc1S(=O)(=O)NC(C)(C)C	0	37	0	3
O=C(/C=C/c1c[nH]c2ccccc12)c1ccccc1	-2	5	14	55*
CCOCCCNc1c2c(nc3cc(-c4ccc(F)cc4)nn13)CCC2	-1	-1	-1	2
COCCCn1c(=N)c(C(=O)NCC2CCCO2)cc2c(=O)n3cccc(C)c3nc21 (configuration not stated)	60*	196*	19	177*
CN(C)S(=O)(=O)c1cccc(NC(=O)COC(=O)/C=C/c2ccc(Br)o2)c1	-1	19	4	-2
CCOc1ccccc1NC(=O)Cn1c(=O)n(-c2ccc(OC)cc2OC)c(=O)c2c(C)c(C(=O)N(CC)CC)sc21	-3	21	-9	2
Cc1ccc2[nH]c(=O)c(C(c3nnnn3Cc3ccccc3)N3CCc4ccccc43)cc2c1 (configuration not stated)	-1	-2	11	20*
Cc1nc(C2CC(=O)OC23CCCCC3)cs1 (configuration not stated)	3	1	-2	-4
CNS(=O)(=O)c1ccc2c3c(cccc13)C(=O)N2C	.	.	.	5
CCOC(=O)C1=C(CSc2nc3c(cc2C#N)CN(C)CC3)OC(N)=C(C#N)C1c1ccc(Cl)cc1 (configuration not stated)	59*	4	23	27*
SMILES	Runt-SMMHC FRET	Hck Nef HTS	Runt-CBFb FRET	RanGTP-Imp inh
Cc1cc(NC(=O)CSc2ccc(-c3ccc(F)cc3)nn2)no1	-2	23	-2	-2
CC(C)c1ccc(N(CC(=O)NC2CCCCC2)C(=O)CCC(=O)Nc2ccccn2)cc1	.	.	.	0
CC(C)Sc1nsc2nc(=O)c(/C=C3\C=Nc4ccccc43)c(N)n12	59*	-25	18	33*
Cc1cnc(CN(C)C(=O)CC2C(=O)NCCN2CCCc2ccccc2)[nH]1 (configuration not stated)	.	.	.	6
CCOc1ccc(/C=C2/SC(=S)N(C(C(=O)O)c3ccccc3)C2=O)cc1OCC (configuration not stated)	-121	62*	-40	.
C=CCN(CC(O)c1cccc([N+](=O)[O-])c1)C(C)CCc1ccccc1 (configuration not stated)	-2	6	1	5
COc1ccc(C2C(C(C)=O)=C(O)C(=O)N2c2ccc(F)cc2)cc1 (configuration not stated)	.	.	.	0
COc1cccc(C(=O)NNc2c3ccccc3nc3ccccc23)c1	.	.	.	16*
O=C(COC(=O)CCSc1ccccc1Cl)NCc1ccco1	-1	-96	0	-4
COC(=O)c1ccc(C(=O)OC)c(NC(=S)N2CCCC(C)C2)c1 (configuration not stated)	34	4	17	54*
Cn1c(=O)oc2cc(S(=O)(=O)N3CCC(C(=O)NCCc4ccccc4)CC3)ccc21	2	24	-2	?
O=C(CO/N=C\c1ccccc1)Nc1ccccc1C(=O)N1CCOCC1	-1	1	-2	-1
Cc1ccc(S(=O)(=O)N(C)c2c(C)ccc(S(=O)(=O)NC(C)(C)C)c2C)cc1	2	12	-2	-4
COc1cccc(NC(=O)N2CCCC2C(=O)NC2CCCC2)c1 (configuration not stated)	.	.	.	0
N#Cc1cc2ccc(N3CCOCC3)cc2cc1C#N	-10	-1	3	35*
CCN1CCN(Cc2ccc(NC(=O)c3ccc(C)c(NC(=O)c4nccn4C)c3)cc2C(F)(F)F)CC1	4	17	2	3
CCc1ccc(-c2cc(C(F)(F)F)n3nc(C(=O)Nc4c(C)nn(Cc5ccc(F)cc5)c4C)cc3n2)s1	13	8	11	58*
Cc1ccc(S(=O)(=O)NCC(=O)N2CCN(S(=O)(=O)c3ccc(Cl)cc3)CC2)cc1C	.	.	.	2
CCOC(=O)c1c(C)n(S(=O)(=O)c2ccc(C)cc2)c2ccc(O)c(C(=O)O)c12	.	.	.	3
N=c1c(C(=O)NCc2ccco2)cc2c(=O)n3ccccc3nc2n1CC1CCCO1 (configuration not stated)	.	47	.	130*
CNc1sc(C(=O)c2ccc(F)cc2)c(N)c1-c1nc2ccccc2s1	0	-16	5	0
CC(C)OC(=O)CC1C(=O)NCCN1C(=S)NC(=O)c1ccc(F)cc1 (configuration not stated)	-2	3	1	-4
COc1ccc(N2CSC3=C(C#N)C(c4cccc(OC)c4OC)CC(=O)N3C2)cc1 (configuration not stated)	33	0	15	2
COc1ccc(Cn2c(O)c(C=Nc3ccc(C)cc3)c3ccccc3c2=O)cc1	-84	6	-55	-4
COc1cc2c(C#N)c(N3CCN(C)CC3)nc(N)c2c(N)n1	-29	1	-34	-15
SMILES	Runt-SMMHC FRET	Hck Nef HTS	Runt-CBFb FRET	RanGTP-Imp inh
c1ccc2c(c1)[nH]c1ccccc12	.	.	.	-3
Nc1c(C(=O)NCCN2CCOCC2)c2nc3ccccc3nc2n1CCc1ccccc1	41	48	74*	85*
Cc1ccc(NC2=CC(=O)CC(C)(C)C2)cc1C	2	-1	0	1
Cc1cc(C(=O)COc2cccc3cccnc23)c(C)n1C	-2	1	4	90*
CN1CCc2c(sc3c2C(=O)NC(/C=C\c2ccccc2)N3)C1 (configuration not stated)	70*	21	118*	121*
O=C(/C=C/c1cccs1)NC1CC1	-4	15	0	21*
